# Measurements: ChEMBL document CHEMBL1781949, “Veraguamides A-G, cyclic hexadepsipeptides from a dolastatin 16-producing cyanobacterium Symploca cf. hydnoides from Guam” (J Nat Prod, 2011)
# Numbered stars: 1 amine (or outer) side, 2 acyl side, 3 side chain; on linkers, the order of the positions; unused ones are H or OH. Square brackets hold non-standard residues; d marks the D form. Peptide text beside a SMILES is read from it. X1 = CC(Cc1ccccc1)C(N[*:1])C(=O)[*:2]; X2 = CC(C)C(N[*:1])C(C)C(=O)[*:2]; dNMeV = CN[C@@H](C(=O)O)C(C)C; dHiv = CC(C)[C@@H](O)C(=O)O; Lac = C[C@H](O)C(=O)O
# Assays:
# HeLa = assay: Cytotoxicity against human HeLa cells after 48 hrs by MTT assay; type: functional, cell-based
# Summary of the method: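 HeLa cervical carcinoma cells grown in DMEM with 10% FBS at 37 °C and 5% CO2. Cells seeded at 3,000 per well and dosed at varying concentrations 24 h later. Paclitaxel positive control and DMSO solvent control. Incubated 48 h more before MTT measurement of viability. IC50 fitted from duplicate experiments.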
# HT-29 = assay: Cytotoxicity against human HT-29 cells after 48 hrs by MTT assay; type: functional, cell-based; conditions: HT-29, 48 h
# Summary of the method: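 HT29 colorectal adenocarcinoma cells grown in DMEM with 10% FBS at 37 °C and 5% CO2. Cells seeded at 12,500 per well and treated with a range of concentrations 24 h after seeding. Paclitaxel positive control and DMSO solvent control. 48 h exposure, then MTT read-out. IC50 fitted from duplicate experiments.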
SMILES,IC50 (HeLa),IC50 (HT-29)
CC(C)C1NC(=O)[C@@H]2CCCN2C(=O)C(C(C)Cc2ccccc2)NC(=O)[C@@H]2CCCN2C(=O)[C@@H](C(C)C)N(C)C(=O)[C@@H](C(C)C)OC(=O)[C@@H]2CCCN2C(=O)[C@H](C)OC(=O)C1C (stereo partly specified) [DOLASTATIN 16] (cyclo([Lac]P[dHiv][dNMeV]P[X1]P[X2])),58 µM,78 µM
CC(=O)O[C@H]1C(=O)[C@@]2(C)[C@H]([C@H](OC(=O)c3ccccc3)[C@]3(O)C[C@H](OC(=O)[C@H](O)[C@@H](NC(=O)c4ccccc4)c4ccccc4)C(C)=C1C3(C)C)[C@]1(OC(C)=O)CO[C@@H]1C[C@@H]2O [PACLITAXEL],0.0026 µM,0.003 µM
C#CCCC[C@H]1OC(=O)[C@H](C(C)C)N(C)C(=O)[C@@H]2CCCN2C(=O)[C@H]([C@@H](C)CC)OC(=O)[C@H](C(C)C)N(C)C(=O)[C@H](C(C)C)NC(=O)[C@H]1C [VERAGUAMIDE C],6.1 µM,–
C#CCCC[C@H]1OC(=O)[C@H](C(C)C)N(C)C(=O)[C@@H]2CCCN2C(=O)[C@H](Cc2ccccc2)OC(=O)[C@H](C(C)C)N(C)C(=O)[C@H](C(C)C)NC(=O)[C@H]1C [VERAGUAMIDE F],49 µM,–
